High-throughput results deposited in PubChem BioAssay by Columbia University Molecular Screening Center.
Insulin prom act: TRM-6 insulin promoter activation | TRM-6 cells, insulin promoter eGFP reporter, imaging; plate-scaled: unstimulated 0, stimulated control 100 | activation, % at 2 µM | actives 0.81% (n = 130,000) | AID 1296;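 active means activation at 2 µM above a set limit, confirmed on inspection of the cell images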;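 further: share of cells whose green reporter signal exceeds an intensity cutoff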
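Test system: human fetal islet-derived TRM-6 cells with tamoxifen-inducible insulin promoter–eGFP reporter. Compound dosing: 2 µM final, single concentration. Incubation: tamoxifen pre-incubation 15 h overnight, then compound exposure 48 h at 37 °C. Signal: fixed-cell fluorescence microscopy, eGFP plus Hoechst.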
* = called active by the depositor; [ ] = another dose, or the depositor's remark. This is one part of a sample in which hits are shown more often than they occur.

SMILES | Insulin prom act
C=CCNC(=S)NS(=O)(=O)c1cccs1 | -9.5
COc1ccc(NC(=O)/C=C/c2ccc(F)cc2)cn1 | 7.1
CCCc1cc(-n2cnc3ccccc32)n2c(nc3ccccc32)c1C#N | 75.9*
COc1ccccc1-c1noc(-c2ccccc2C(=O)Nc2ccccc2)n1 | -71.4
COc1cccc(/C=N/NC(=O)c2nc(-c3ccccc3)cc(-c3ccccc3)n2)c1 | -3.3
Cc1ccc(S(=O)(=O)N2CCN(Cc3ccsc3)CC2)cc1 | 0.0
Cc1ccc(C(C(=O)NC2CCCC2)N(C(=O)Cc2cccs2)c2ccc(C)c(C)c2)o1 (centres undefined) | 7.7
Cc1ncoc1C(=O)Nc1nccs1 | 7.1
Cc1noc(C)c1S(=O)(=O)N1CCCC(C(=O)NC2CCCCC2)C1 (centres undefined) | -7.7
Cn1cccc1C(=O)NC(=O)COC(=O)c1cc(S(=O)(=O)N2CCCCC2)ccc1Cl | -6.7
CNC(=O)CN(c1cc(OCCOC)c(Cl)cc1Cl)S(=O)(=O)c1ccc(OC)cc1 | 135.7
COC(=O)C(NC(=O)CNS(=O)(=O)c1ccc(Br)cc1)c1ccccc1 (centres undefined) | 275.0*
Cc1cnc(NC(=O)Cc2cccs2)s1 | -75.0
CCOC(=O)CSc1nc(C(C)(C)C)nc2ccccc12 | -4.8
Cn1c2ccccc2n2c(=O)c(Cl)c(-c3ccccc3)c(C#N)c12 | -8.3
Cc1cc(C)c(NC(=S)N(CCc2ccncc2)C(C)C)c(C)c1 | 7.1
Cc1nc(CC(C)C)cc(C(=O)N2CCCC(CNS(=O)(=O)c3cccs3)C2)n1 (centres undefined) | 421.4*
COc1ccc(CNC(=O)COc2cc(=O)n(C)c3ccccc23)cc1 | -6.7
O=C1NC(=O)C(CC(=O)N(Cc2ccco2)C2(C(=O)NC3CCCC3)CCCCC2)N1 (centres undefined) | 0.0
CC(C)(C)C(=O)NCCCc1ccccc1 | -2.9
COc1cccc(CSc2nc3cc4c(cc3cc2C)OCCO4)c1 | 3.4
CC(C)(C)c1ccc(OCCNC(=O)c2ncn[nH]2)cc1 | -8.6
CCCCN1C(=O)C(O)(CC(=O)c2ccccc2OC)c2ccccc21 (centres undefined) | -2.4
CCCCC(=O)Nc1ncc2c(n1)CC(C)(C)CC2=O | -5.6
COc1ccc(OC)c(S(=O)(=O)NC(C)(C)C)c1 | 7.1
SMILES | Insulin prom act
FC(F)(F)c1nc(-c2cccs2)ncc1-c1nnnn1-c1ccc(Cl)cc1 | 3.3
CC(CC(=O)Nc1nc2ccccc2[nH]1)c1ccccc1 (centres undefined) | 0.0
CCc1c(C)c(C#N)c2nc3ccccc3n2c1Cl | 153.3
C[N+]1(CC(=O)OCCCc2ccccc2)CCCCC1 | 350.0*
COc1cccc(CN2C(=O)C3CCCN3c3ccc(S(=O)(=O)N4CCOCC4)cc32)c1 (centres undefined) | 0.0
O=C(c1cc(C2CC2)nc2ccc(Br)cc12)N1N=C(C(F)F)CC1(O)C(F)F (centres undefined) | 107.7
COc1ccc(N(CC(=O)Nc2ccccc2C(=O)NCCc2ccccc2)S(C)(=O)=O)cc1OC | 0.0
COCCSc1nnc(NC(=O)c2cc(C(=O)OC)cc([N+](=O)[O-])c2)s1 | 7.1
Clc1ccc(COc2ccccc2-c2ccnc3ncnn23)cc1 | 9.1
O=C(COc1ccc(Cl)cc1)NCc1nnc(SCC(=O)N2CCCC2)o1 | 6.7
CCCn1cc(NC(=O)c2cc3n(n2)C(C(F)(F)F)CC(c2ccccc2)N3)cn1 (centres undefined) | 431.3*
CCN(CC)c1ccc2c(C)c(-c3ccc(N)cc3)c(=O)oc2c1 | -1.8
CCOC(=O)/C(C#N)=C/c1cccc(F)c1 | 7.1
CCCS(=O)(=O)c1c(S(=O)(=O)CCC)c2c(C)cccn2c1C(N)=O | -85.7
O=C(COc1ccc(Cl)cc1)NCc1cn2cc(Cl)ccc2n1 | -2.7
Cc1cccc(C)c1OC(=O)CSc1nnc(-c2ccccc2O)o1 | -3.3
CCCCOC(=O)c1nc[nH]c1C(=O)OCCCC | -71.4
Cc1c(NS(=O)(=O)N2CCCCC2)c(=O)n(-c2ccccc2)n1C | 7.1
COc1cccc(NC(=O)Cc2ccccc2)c1 | -72.7
CC(C)Cc1ccc(C(C)NC(=O)c2ccc(=O)[nH]c2)cc1 (centres undefined) | 350.0*
CCSc1nnc(NC(=O)c2ccccn2)s1 | 177.8
CC(C)NC(=O)COC(=O)c1cc(Br)ccc1Cl | -3.4
Cn1c(=O)c2c(nc(SCC(=O)O)n2Cc2cc3c(cc2Cl)OCO3)n(C)c1=O | 1.4
CCOC(=O)c1c(NC(=O)c2ccc(Cl)cc2)csc1C | -9.7
CCOC(=O)c1ccccc1NC(=O)Cn1cnc2c(cnn2-c2ccc(OC)cc2)c1=O | -75.0
SMILES | Insulin prom act
Cc1ccc(C)c(NC(=O)c2ccc[n+](Cc3ccc([N+](=O)[O-])cc3)c2)c1 | 233.3*
O=c1[nH]c(CN2CCN(S(=O)(=O)c3ccccc3C(F)(F)F)CC2)nc2sc3c(c12)CCCC3 | -3.3
CCCOC(=O)c1c(NC(=O)C2CCCO2)sc(C(=O)OC)c1C (centres undefined) | 566.7*
COc1ccc(CCn2c(-c3ccco3)nc3nc4ccccc4nc32)cc1 | 178.6*
CC(C)Cc1nc(N2CCN(C(=O)c3ccco3)CC2)c(C#N)c2c1CCC2 | -8.3
COc1ccc(C(=O)N/C(=C/c2ccco2)C(=O)NC2CCS(=O)(=O)C2)cc1 (centres undefined) | -7.1
O=C1S/C(=C/c2ccc(N3CCOCC3)o2)C(=O)N1Cc1ccc(F)cc1 | 5.7
Cc1ccc(OCC(=O)Nc2ccc([N+](=O)[O-])cc2)cc1 | -8.3
CCN(CC)C(=O)/C(=C\c1ccc(Br)cc1)NC(=O)c1ccccc1OC | -3.2
Cc1ccccc1NC(=O)c1c(Cl)nc(C)c(Cl)c1C | 156.3
COc1ccc(NC(=O)C2=C(C)Nc3ncnn3C2c2ccccc2C(F)(F)F)c(OC)c1 (centres undefined) | 403.4*
Cc1nn(Cc2ccc(Cl)cc2)c(C)c1NC(=O)CCCn1nc([N+](=O)[O-])c(Cl)c1C | -6.7
C#Cc1ccc(C(=O)Nc2ccc(N3CCC(C)CC3)c(C(N)=O)c2)cc1 | -7.7
O=C(CCOc1ccccc1F)N1CCN(c2ccccc2O)CC1 | 0.0
O=C(Nc1nccc(-c2cccs2)n1)c1ccccc1Cl | -3.3
COc1ccc(Nc2nc(NC(C)(C)C)nc(N3CCCC3)n2)c(OC)c1 | 242.9
O=C(CCc1ccc(S(=O)(=O)NCCc2ccccc2)cc1)N1CCN(Cc2ccc3c(c2)OCO3)CC1 | -5.7
NS(=O)(=O)c1ccc(NC(=O)C2COc3ccccc3O2)cc1 (centres undefined) | 4.2
Cc1c(N(C(=O)CNC(=O)c2ccccc2)C2(C(=O)NC3CCCCC3)CCCCC2)c(=O)n(-c2ccccc2)n1C | 146.7
O=C(CN(Cc1cccs1)C(=O)CNS(=O)(=O)c1ccc(F)cc1)NCc1ccco1 | 171.4*
O=S(=O)(Nc1ncn[nH]1)c1ccc(Cl)cc1 | 0.0
O=C1c2ccccc2C(=O)N1OCCOCCOCCBr | 2.7
Cc1ccccc1NC(=O)c1cccc2nc3ccccc3nc12 | 233.3*
COc1cccc(C2c3[nH]c4ccccc4c3CCN2C(=O)Cn2cncn2)c1OC (centres undefined) | -2.4
CC(C)(C)c1ccc(/C=C/C(=O)N2CCCCC2)cc1 | 335.3*
CSc1nnc(C)c(=O)n1COC(=O)COc1ccc(Cl)cc1Cl | 8.3
Cc1nn2c(-c3ccccc3)nnc2c2ccccc12 | 450.0*
CCn1c(SC/C=C/c2ccccc2)nnc1-c1cccs1 | 190.9
CCN(CC)c1cc(C)c2cc(NC(=O)c3ccc(Br)o3)ccc2n1 | 5.3
